Screening data deposited in PubChem BioAssay by several laboratories.
Compounds with a hit are over-represented: about 2.1% of the library has one in this group of screens.
ASAP1 GAP inh: inhibitors of human ASAP1 ArfGAP activity; Q9ULH1; ASAP1-stimulated ARF1 GTP hydrolysis, GDP FP detection; inhibition, % at 16.5 µM; hit rate 0.19% among 360,000; in the data active means inhibition above about 25%;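 further: 0% = vehicle with enzyme and substrate and 100% = no enzyme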
Mot1-301 SUMO: inhibitors of SUMOylation pathway: yeast Mot1-301 growth rescue; S. cerevisiae Mot1-301 growth rescue, ATP luminescence, 38.5C; percent above DMSO median, 100 means doubled; growth rescue, % at 18.8 µM; hit rate 1% among 320,000;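 active means every valid replicate shows activation above 250% relative to neutral control wells; inactive means the rest, any valid replicate at or below 250%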;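 further: OY570 slx delta 5 strain wells were the positive control but not used for scaling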
APOBEC3A inh: inhibitors of human APOBEC3A DNA deaminase; P31941; recombinant A3A, FAM/TAMRA ssDNA deamination fluorescence; inhibition, % at 20 µM; hit rate 0.41% among 330,000;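 active means at least 40% inhibition at 20 µM here, with at most 30% in a related deaminase screen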;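 further: plate controls were A3A with DMSO for no effect and wells lacking A3A enzyme for full effect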
ARFGAP1 inh: rat ARFGAP1 inhibition. AID 651572. hit rate 0.26% among 360,000. Q62848. inhibition, % at 16.5 µM. Arfgap1-stimulated ARF1 GTP hydrolysis, GDP FP detection;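 active means inhibition above a per-plate limit, mean inhibition of low control wells plus 3 SD, cut at about 25% in these data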;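 further: 0% = DMSO wells with enzyme and 100% = wells lacking Arfgap1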
Target sequence (Q62848 1-136 limits assumed): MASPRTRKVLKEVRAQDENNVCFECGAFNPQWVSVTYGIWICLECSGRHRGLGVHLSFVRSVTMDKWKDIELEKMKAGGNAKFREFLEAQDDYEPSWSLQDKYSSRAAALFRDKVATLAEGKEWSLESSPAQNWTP
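material = rat Arfgap1 catalytic domain, aa 1-136 | also added = human ARF1(Δ1-17)-GTP substrate | compound dosing = one concentration, 16.5 µM, DMSO 1.26% | times = GTP hydrolysis reaction 2 h at 25 °C | measured by = FP, GDP Alexa 633 tracer displaced from anti-GDP antibody, 620/688 nm | evaluation = percent inhibition of Arfgap1-stimulated GTP hydrolysis | replication = single well per compound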
APOBEC3G inh: inhibitors of human APOBEC3G DNA deaminase; Q9HC16; recombinant A3G, ssDNA deamination FAM/TAMRA fluorescence; inhibition, % at 20 µM; hit rate 0.28% among 330,000; AID 493012;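 active means inhibition of at least 40% at 20 µM, with no more than 30% in the related APOBEC3A deaminase screen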;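 further: plate controls were DMSO wells with A3G for no effect and wells lacking A3G enzyme for full effect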
Target sequence (Q9HC16 whole entry, looked up): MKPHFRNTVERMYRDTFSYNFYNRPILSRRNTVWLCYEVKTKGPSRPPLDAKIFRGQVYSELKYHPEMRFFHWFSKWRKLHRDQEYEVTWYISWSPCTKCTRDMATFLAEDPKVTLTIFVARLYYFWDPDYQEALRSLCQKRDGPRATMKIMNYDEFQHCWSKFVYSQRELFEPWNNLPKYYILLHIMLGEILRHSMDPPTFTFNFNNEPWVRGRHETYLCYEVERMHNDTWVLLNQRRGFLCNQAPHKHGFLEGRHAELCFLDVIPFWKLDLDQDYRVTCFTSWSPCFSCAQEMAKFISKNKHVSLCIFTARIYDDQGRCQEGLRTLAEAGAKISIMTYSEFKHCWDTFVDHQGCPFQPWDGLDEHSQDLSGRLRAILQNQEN
Statin myotox sup: suppressors of simvastatin-induced myotoxicity in C2C12 myotubes. ATP luminescence, 48 h; scaled: DMSO 0, geranylgeraniol control 100. rescue of ATP level, % at 7.49 µM. hit rate 0.78% among 330,000. AID 602340;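 active means mean ATP rescue above about 67%, or every replicate alone reaching that limit, limit read from the data, passing the limit was not always enough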;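 further: myotubes were challenged with 10 µM simvastatin during compound exposure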
Mot1 SUMO dose: SUMO pathway inhibitors in yeast Mot1-301 growth; shares compounds with Mot1-301 SUMO; S. cerevisiae Mot1-301 galactose growth, ATP luminescence, 24 h; -100 = growth of slx-deleted rescue strain; growth activity, percent, % at 42 µM; 2,300 tested, under 10 active; AID 493004;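 active means Signal drops as the depositor expects, and the fitted half-maximal dose is no more than ten times the top valid tested dose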;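 further: more negative values mean stronger growth rescue toward the control strain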
Starred values were filed as active, the others as inactive; ? = inconclusive; · = no result shown; + = active, no number; [ ] = dose if it differs, or a comment.

SMILES	ASAP1 GAP inh	Mot1-301 SUMO	APOBEC3A inh	ARFGAP1 inh	APOBEC3G inh	Statin myotox sup	Mot1 SUMO dose
Fc1ccc(-c2nnc3ccc(N4CCCC4)nn23)cc1	-16	775*	1	13	-3	·	-1
C/C=C(/C)C(=O)OC1c2c(ccc3ccc(=O)oc23)OC(C)(C)C1OC(=O)/C(C)=C\C (stereo not given)	-3	730*	2	4	25	1	1
CCOC(=O)c1c(N)sc(C(=O)N2CCCC(C(N)=O)C2)c1C (stereo not given)	-4	933*	-2	-2	-7	-20	1
CCOc1ccc(Cl)cc1S(=O)(=O)N1CCC(C(=O)NCc2cccnc2)CC1	10	366*	-2	7	-7	3	0
CCNC(=O)C[C@@H]1CC[C@H]2[C@@H](COc3ccc(NC(C)=O)cc3C(=O)N2C)O1	·	·	·	·	·	6	·
COCCN1C(=O)C(CC(=O)Nc2ccc(C(=O)O)cc2)SC1=Nc1ccccc1 (stereo not given)	2	-6	-7	-6	-8	·	·
CC(C)=CC(=O)N1CCCC(N2CCN(c3ccc(F)cc3)CC2)C1 (stereo not given)	-5	+	-7	-11	-4	-5	-1
COc1ccc(N2C(=O)c3ccc(NC(C)=O)cc3C2=O)cc1	-8	-16	0	5	-1	-17	·
O=C1CN(C(=O)COC(=O)CCNS(=O)(=O)c2ccc(Cl)cc2)c2ccccc2N1	1	365*	-5	0	14	·	0
N#CCSc1nc2c(cc1C#N)CCCCCC2	-3	145	2	-15	-7	18	·
COc1cccc(-c2ccc3c(c2)O[C@@H](CN(C)C)[C@@H](C)CN([C@H](C)CO)S3(=O)=O)c1	·	·	·	·	·	-4	·
CNC(=O)c1sc(SC)cc1-c1ccc(Cl)cc1	2	4	-5	-4	-9	9	·
CNC[C@H]1OCCCC[C@H](C)Oc2ccc(NC(=O)Nc3ccccc3)cc2C(=O)N([C@H](C)CO)C[C@@H]1C	·	·	·	·	·	26	·
O=C(C[C@@H]1CC[C@H]2[C@@H](COC[C@H](O)CN2Cc2cccc(-c3ccncc3)c2)O1)N1CCN(c2ccccc2)CC1	·	·	·	·	·	33	·
CCCNC(=O)N(C)C[C@H]1Oc2cc(-c3cncnc3)ccc2S(=O)(=O)N([C@H](C)CO)C[C@@H]1C	·	·	·	·	·	-1	·
O=C(NC1CCS(=O)(=O)C1)/C(=C\c1ccc(F)cc1)NC(=O)c1ccccc1 (stereo not given)	-7	249	-2	-2	-6	·	·
O=C(C1CCN(C2CC(=O)N(c3cccc(Cl)c3)C2=O)CC1)N1CCCC1 (stereo not given)	13	417*	-6	-3	9	·	-1
Cc1sc2ncn(C(C)C(=O)OC3CCCCC3)c(=O)c2c1C (stereo not given)	-9	379*	-2	4	-2	·	0
CCN1CCC[C@H]1CNC(=O)c1c(O)c(Cl)cc(Cl)c1OC	6	2	0	-15	-10	-4	·
Fc1ccc2nc(C3CCN(Cc4nc(CC5CC5)no4)CC3)[nH]c2c1	-1	460*	2	-1	0	·	0
COC(=O)c1sccc1NC(=S)N1CCC(C(N)=O)CC1	0	-25	26	-9	22	1	·
CCSc1nc2c([nH]c3ccccc32)c(=O)n1C	-12	-21	2	3	4	-17	·
COc1cccc(-c2ccc3n(c2=O)C[C@@H]2[C@@H](CO)[C@H](C(=O)N(C)C)[C@H]3N2CC2CC2)c1	·	·	·	·	·	12	·
CCc1ccc(NC(=O)C2CCCN(S(=O)(=O)c3ccc4c(c3)CCCN4C(C)=O)C2)cc1 (stereo not given)	2	-5	-1	-2	-1	12	·
CC(C)CCn1c(C(C)O)nc2ccccc21 (stereo not given)	5	433*	-2	-1	-2	-12	0
SMILES	ASAP1 GAP inh	Mot1-301 SUMO	APOBEC3A inh	ARFGAP1 inh	APOBEC3G inh	Statin myotox sup	Mot1 SUMO dose
CCn1cc(CCC(=O)NCc2ccccc2OC)c2ccccc21	-4	7	-5	-3	-8	-3	·
c1ccc(CC[C@@H]2CC[C@@H](CCc3ccccc3)N2)cc1	15	27	2	13	3	47	·
Cc1noc(C)c1S(=O)(=O)Nc1ccc2c(c1)CC(=O)N([C@@H](C)CO)C[C@@H](C)[C@H](CN(C)S(=O)(=O)c1ccccc1)O2	·	·	·	·	·	7	·
O=C(Nc1ccc(F)cc1)N[C@@H]1CC[C@H](CCNS(=O)(=O)c2cccc(Cl)c2)O[C@H]1CO	·	·	·	·	·	0	·
COc1cc(/C=C(\C#N)C(=O)NCCc2ccccc2)cc(OC)c1O	10	-1	-2	-1	-12	·	·
CCCn1c(=O)c2ccccc2n2c(SCC(=O)N3CCc4ccccc4C3)nnc12	1	433*	1	-4	-3	·	0
CCCC#Cc1cnc2c(c1)C(=O)N([C@@H](C)CO)C[C@H](C)[C@@H](CN(C)C(=O)NCCC)O2	·	·	·	·	·	14	·
O=C(c1ccc([N+](=O)[O-])o1)N1CCN(c2nc3c(Cl)cccc3s2)CC1	4	769*	-2	9	-8	?	-1
CCOc1ccc(C(=O)Nc2ccc(N3CCN(C)CC3)cc2)cc1[N+](=O)[O-]	-11	690*	0	-12	0	·	1
Oc1c(Br)cc(Br)cc1/C=N/N1CCN(Cc2ccccc2)CC1	17	842*	·	-5	·	·	0
COCCNC(=O)NC(=O)CSc1nc(C)c(C)c(C)n1	-1	494*	4	6	-2	5	1
CC(C)NC(=O)Nc1cccc2c1O[C@@H](CN(C)C(=O)NC1CCCCC1)[C@@H](C)CN([C@@H](C)CO)C2=O	·	·	·	·	·	-19	·
CN(Cc1cccnc1)Cc1cn[nH]c1-c1ccc(-c2ccccc2)cc1	-12	791*	2	4	-1	-27	0
C[C@H](CO)N1C[C@H](C)[C@@H](CN(C)Cc2cncnc2)Oc2cc(C3=CCCC3)ccc2S1(=O)=O	·	·	·	·	·	-11	·
C=C(C)C(=O)Nc1cccnc1Oc1ccc(F)cc1F	2	+	-1	-7	0	·	1
O=S(=O)(c1ccccc1)N1CC[C@@H]2[C@H](CO)Nc3ccc(C#Cc4cccc(F)c4)cc3[C@@H]21	·	·	·	·	·	-8	·
Cc1ccccc1-c1cnc2c(c1)C(=O)N([C@H](C)CO)C[C@H](C)[C@@H](CN(C)C(=O)CC1CC1)O2	·	·	·	·	·	-6	·
N#CCSc1nc2c(c(C3CC=CCC3)c1C#N)CCC2 (stereo not given)	16	+	-1	-12	-9	4	1
